Where “and” joins values, the source holds several entries; their conditions need not be identical. Equal entries are not always repeated.
Tested on: Fibroblast
Experiment: Multiplex assay against human fibroblast
Assay type: toxicity, cell-based
Summary of the method: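 Per cents of healthy-nucleus cells form the tubulin, mitochondrial-mass and membrane-permeability phenotype values. Live cells were stained at seeding with Hoechst33342, BioTracker Green Microtubule Cytoskeleton Dye, MitoTracker Red and Annexin V Alexa Fluor 680. After compound addition they were imaged on a CQ1 microscope at 37°C and 5% CO2, and CellPathfinder machine-learning gating split them into Hoechst high-intensity objects or normal cells, normal cells into healthy, pyknosed or fragmented nuclei, and pyknosed cells into mitotic or apoptotic.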

[1] = 12 h, 1 µM, compound concentration 1 uM
[2] = 12 h, 10 µM, compound concentration 10 uM
[3] = 24 h, 1 µM, compound concentration 1 uM
[4] = 24 h, 10 µM, compound concentration 10 uM
[5] = 48 h, 1 µM, compound concentration 1 uM
[6] = 48 h, 10 µM, compound concentration 10 uM

CCN1CCN(Cc2ccc(Nc3ncc(F)c(-c4cc(F)c5nc(C)n(C(C)C)c5c4)n3)nc2)CC1.CS(=O)(=O)O
Population Apoptotic (%) [1]: 17.78% and 12.5% | Population Fragmented Nuclei (%) [1]: 19.76% and 8.1% | Population Healthy Nuclei (%) [1]: 53.29% and 72.47% | Population Hoechst High Intensity Objects (%) [1]: 0% | Population Mitochondria Different-Phenotype (%) [1]: 15.73% and 16.2% | Population Mitotic Cells (%) [1]: 82.22% and 87.5% | Population Normal (%) [1]: 100% | Population Pyknosed Nuclei (%) [1]: 26.95% and 19.43% | Population Tubulin-Different-Phenotype (%) [1]: 38.2% and 41.9% | Total Cell Count [1]: 167 and 247 | Population Apoptotic (%) [2]: 22.89% and 30% | Population Fragmented Nuclei (%) [2]: 14.07% and 8.33% | Population Healthy Nuclei (%) [2]: 54.37% and 75% | Population Hoechst High Intensity Objects (%) [2]: 0% | Population Mitochondria Different-Phenotype (%) [2]: 15.38% and 7.78% | Population Mitotic Cells (%) [2]: 77.11% and 70% | Population Normal (%) [2]: 100% | Population Pyknosed Nuclei (%) [2]: 31.56% and 16.67% | Population Tubulin-Different-Phenotype (%) [2]: 68.53% and 62.59% | Total Cell Count [2]: 263 and 360 | Population Apoptotic (%) [3]: 25% | Population Fragmented Nuclei (%) [3]: 16.76% and 6.88% | Population Healthy Nuclei (%) [3]: 56.76% | Population Hoechst High Intensity Objects (%) [3]: 0% | Population Mitotic Cells (%) [3]: 89.8% and 75% | Population Normal (%) [3]: 100% | Population Pyknosed Nuclei (%) [3]: 26.49% and 11.59% | Population Tubulin-Different-Phenotype (%) [3]: 43.81% and 37.78% | Total Cell Count [3]: 185 and 276 | Population Apoptotic (%) [4]: 27.71% and 21.01% | Population Fragmented Nuclei (%) [4]: 11.19% and 3.61% | Population Healthy Nuclei (%) [4]: 58.84% and 63.13% | Population Hoechst High Intensity Objects (%) [4]: 0% | Population Mitochondria Different-Phenotype (%) [4]: 23.31% and 9.92% | Population Mitotic Cells (%) [4]: 72.29% and 78.99% | Population Normal (%) [4]: 100% | Population Pyknosed Nuclei (%) [4]: 29.96% and 33.25% | Population Tubulin-Different-Phenotype (%) [4]: 62.58% and 53.05% | Total Cell Count [4]: 277 and 415 | Population Apoptotic (%) [5]: 23.08% and 25% | Population Fragmented Nuclei (%) [5]: 17.96% and 9.26% | Population Healthy Nuclei (%) [5]: 75.73% and 86.3% | Population Hoechst High Intensity Objects (%) [5]: 0% | Population Mitotic Cells (%) [5]: 76.92% and 75% | Population Normal (%) [5]: 100% | Population Pyknosed Nuclei (%) [5]: 6.31% and 4.44% | Population Tubulin-Different-Phenotype (%) [5]: 44.23% and 44.64% | Total Cell Count [5]: 206 and 270 | Population Apoptotic (%) [6]: 38.62% and 20.77% | Population Fragmented Nuclei (%) [6]: 5.28% and 6.72% | Population Healthy Nuclei (%) [6]: 58.29% and 65.97% | Population Hoechst High Intensity Objects (%) [6]: 0% | Population Mitotic Cells (%) [6]: 61.38% and 79.23% | Population Normal (%) [6]: 100% | Population Pyknosed Nuclei (%) [6]: 36.43% and 27.31% | Population Tubulin-Different-Phenotype (%) [6]: 43.97% and 47.74% | Total Cell Count [6]: 398 and 670

CCn1c(-c2nc3cc(C(=O)N4CCCC(N)C4)ccc3n2C)cc2ccccc21.Cl (stereo not drawn)
Population Fragmented Nuclei (%) [1]: 17% [middle of 4 runs] | Population Healthy Nuclei (%) [1]: 67% and 54% and 55.75% and 78.2% | Population Hoechst High Intensity Objects (%) [1]: 3% and 5% and 0% | Population Membrane Permeable-Phenotype (%) [1]: 0% and 2% and 1.03% and 4.85% | Population Mitotic Cells (%) [1]: 77.42% [middle of 4 runs] | Population Normal (%) [1]: 96% and 94% and 100% | Population Pyknosed Nuclei (%) [1]: 15% and 23% and 28.16% and 14.69% | Population Tubulin-Different-Phenotype (%) [1]: 27% and 41% and 21.65% and 21.21% | Total Cell Count [1]: 128 and 167 and 174 and 211 | Population Healthy Nuclei (%) [2]: 63% and 37% and 62.74% and 73.72% | Population Hoechst High Intensity Objects (%) [2]: 1% and 3% and 0% | Population Membrane Permeable-Phenotype (%) [2]: 0% and 10.3% and 7.87% | Population Mitochondria Different-Phenotype (%) [2]: 18% and 19% and 29.7% and 27.78% | Population Mitotic Cells (%) [2]: 58% and 61% and 89.16% and 71.43% | Population Normal (%) [2]: 98% and 96% and 100% | Population Pyknosed Nuclei (%) [2]: 29% [middle of 4 runs] | Population Tubulin-Different-Phenotype (%) [2]: 69% and 80% and 72.73% and 81.48% | Total Cell Count [2]: 221 and 186 and 263 and 293 | Population Fragmented Nuclei (%) [3]: 22% [middle of 4 runs] | Population Healthy Nuclei (%) [3]: 68% and 54% and 66.49% and 74.56% | Population Hoechst High Intensity Objects (%) [3]: 0% and 9% | Population Membrane Permeable-Phenotype (%) [3]: 0% and 3% and 2.33% and 7.06% | Population Mitotic Cells (%) [3]: 70.59% [middle of 4 runs] | Population Normal (%) [3]: 99% and 90% and 100% | Population Pyknosed Nuclei (%) [3]: 17% [middle of 4 runs] | Population Tubulin-Different-Phenotype (%) [3]: 30% [middle of 4 runs] | Total Cell Count [3]: 127 and 184 and 194 and 228 | Population Healthy Nuclei (%) [4]: 66% and 46% and 70.93% and 75.81% | Population Hoechst High Intensity Objects (%) [4]: 3% and 4% and 0% | Population Membrane Permeable-Phenotype (%) [4]: 0% and 2% and 4.95% and 6.19% | Population Mitochondria Different-Phenotype (%) [4]: 40.95% [middle of 4 runs] | Population Mitotic Cells (%) [4]: 45.1% [middle of 4 runs] | Population Normal (%) [4]: 96% and 95% and 100% | Population Pyknosed Nuclei (%) [4]: 23% [middle of 4 runs] | Population Tubulin-Different-Phenotype (%) [4]: 76% and 82% and 83.33% and 85.24% | Total Cell Count [4]: 231 and 189 and 313 and 277 | Population Healthy Nuclei (%) [5]: 67% and 51% and 79.63% and 83.64% | Population Hoechst High Intensity Objects (%) [5]: 2% and 5% and 0% | Population Membrane Permeable-Phenotype (%) [5]: 1% and 2% and 1.16% and 4.47% | Population Normal (%) [5]: 97% and 94% and 100% | Population Pyknosed Nuclei (%) [5]: 8% and 15% and 6.02% and 7.01% | Total Cell Count [5]: 137 and 193 and 216 and 214 | Population Apoptotic (%) [6]: 76.92% [middle of 4 runs] | Population Healthy Nuclei (%) [6]: 72% and 57% and 86.19% and 89.14% | Population Hoechst High Intensity Objects (%) [6]: 3% and 0% | Population Membrane Permeable-Phenotype (%) [6]: 0% and 3.83% and 7.75% | Population Mitochondria Different-Phenotype (%) [6]: 22% and 16% and 24.74% and 18.08% | Population Normal (%) [6]: 96% and 100% | Population Pyknosed Nuclei (%) [6]: 8% and 3.3% and 4.28% | Population Tubulin-Different-Phenotype (%) [6]: 85% and 61.67% and 81.55% | Total Cell Count [6]: 232 and 231 and 333 and 304

— ChEMBL document CHEMBL5724801, “EUbOPEN Chemogenomics Library - Multiplex” (2024)
